Rows were chosen to be rich in hits. Some 4.2% of all compounds tested hit in one or more screens of this group.
SKKanGAS inh: S. pyogenes SKKanGAS growth inhibitors in kanamycin, primary screen, streptokinase expression inhibitor project, SKKanGAS strain, BacTiter-Glo luminescence | 6 h | inhibition, % at 7.5 µM | hit rate 1.3% among 300,000;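 active = mean replicate score, as percent of positive control median, at least 50; inconclusive = mean below 50 but one replicate at or above 50; inactive = mean and every replicate below 50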;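 also: strain carries kanamycin resistance gene driven by streptokinase promoter and grows in 40 µg/ml kanamycin; loss of luminescence reflects streptokinase promoter inhibition or plain growth inhibition; 0% = median of DMSO wells and 100% = positive control at its reference dose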
Rad51 HR inh: human RAD51 strand exchange inhibitors, primary screen, biochemical, fluorescence; hit rate 0.085% among 200,000; inhibition, % at 10 µM; hRad51 DNA strand exchange, fluorescence dequenching; DNA repair protein RAD51 homolog 1 (Homo sapiens), Q06609;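 active = inhibition above 40% at the single screening dose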;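 also: 0% = DMSO control wells and 100% = blanks with heterologous ssDNA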
Target sequence (Q06609 whole entry, looked up): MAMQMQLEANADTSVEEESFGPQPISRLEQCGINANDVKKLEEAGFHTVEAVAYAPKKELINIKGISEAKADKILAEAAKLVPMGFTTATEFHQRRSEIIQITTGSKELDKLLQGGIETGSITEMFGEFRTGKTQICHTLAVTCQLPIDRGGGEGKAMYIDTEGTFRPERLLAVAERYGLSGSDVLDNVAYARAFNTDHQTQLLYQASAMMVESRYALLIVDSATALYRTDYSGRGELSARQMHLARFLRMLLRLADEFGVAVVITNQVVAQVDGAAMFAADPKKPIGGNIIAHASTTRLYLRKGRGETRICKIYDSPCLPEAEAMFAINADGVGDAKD
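System: human Rad51 nucleoprotein filaments preassembled on unlabelled ssDNA. Reagent: labelled 47-mer dsDNA for strand exchange. Schedule: 30-min compound preincubation and 15-min exchange, both room temperature. Measured by: FRET fluorescence dequenching, excitation 485 nm, emission 520 nm. Read-out: Fluorescence-based percent inhibition, control- and blank-normalised. Benchmarks: plate controls and plate blanks.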
Cl transport mod: KCC2 cotransporter modulators, thallium flux, primary screen, cell-based, HEK293 KCC2, FluoZin-2 fluorescence, MLSMR; B-score of Tl+ flux slope (higher = more flux/activation; lower = inhibition) at 10 µM; AID 1456, 2008; hit rate 2.2% among 190,000; Solute carrier family 12 member 5 (Homo sapiens), Q9H2X9; KCC2 cells, thallium flux FluoZin-2 fluorescence;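 active = thallium flux slope and its plate-corrected score both differing from the plate sample mean at a set confidence after two filtering rounds, in either direction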;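 also: slope of fluorescence scaled to starting intensity during 10 to 20 s after thallium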
Insulin prom up: insulin promoter activators in MIN6 cells, imaging, high-content screening, mouse beta cells | AID 1625, 2009 | z-score at 5 µM | MIN6 insulin promoter-GFP reporter; active compounds read high | hit rate 0.3% among 190,000;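 active = z-score above 3 at 5 µM with at least 500 cells counted in the well; inconclusive = wells under 500 cells, flagged as cytotoxic or low count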
WT yeast gro inh: growth inhibition of WT strain, primary screen, mitochondrial fusion inhibitor project, WT and mutant strains, chemical genetic | mitochondrial fusion phenotypic screen | inhibition, % at 10 µM | hit rate 2.1% among 190,000 | AID 1362, 2008; in the data active = inhibition above about 58%; tested in S. cerevisiae
Autophagy HCS: autophagy modulators in MEF cells, primary screen, imaging, high-content, MEF GFP-LC3; MEF GFP-LC3 puncta imaging; test concentration mostly 10 µM; calls only at 10 µM (by protocol); hit rate 0.98% among 190,000;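 active = percentage of spot-positive cells more than 3 SD above its plate mean, without a fluorescence outlier flag or 80% toxicity; inconclusive = no clear call, values can overlap the other calls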;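 also: spot-positive cell cutoff set from DMSO-treated cells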
The depositor's hits bear a star.

`O=c1c2ccccc2nc(-c2cccc(Cl)c2)n1O` gave SKKanGAS inh -8, Rad51 HR inh -1, Cl transport mod 18*, Insulin prom up -0.25, WT yeast gro inh -7 and Autophagy HCS inactive.
`CN1C(=O)Cc2cc(S(=O)(=O)N3CCN(c4ccccc4F)CC3)ccc21` gave SKKanGAS inh -7.
For COC(=O)C1=C(NC(=O)c2ccccc2C)CCS1 the results were SKKanGAS inh 17, Rad51 HR inh 10, Cl transport mod -0.27, Insulin prom up 0.63, WT yeast gro inh -14 and Autophagy HCS active.
`O=C(c1ccccc1)c1c2c(cc3sc4ccccc4[n+]13)-c1cccc3cccc-2c13` gave Rad51 HR inh 11, Cl transport mod -1.4, Insulin prom up inconclusive, WT yeast gro inh 79 and Autophagy HCS active.
CCC(C(=O)Nc1cccc(C(=O)O)c1C)c1ccccc1 (stereo not drawn) was read as SKKanGAS inh -1, Rad51 HR inh -7, Cl transport mod 0.089, Insulin prom up -0.79, WT yeast gro inh -1 and Autophagy HCS inactive.
For Cc1ccc(N=Nc2ccc(O)c3ncccc23)cc1 the results were SKKanGAS inh 109*, Rad51 HR inh 4, Cl transport mod 11*, Insulin prom up inconclusive, WT yeast gro inh 64* and Autophagy HCS inactive.
`Cc1cc(C)cc(NC(=S)NC2CC3CCC(C2)N3Cc2ccco2)c1` (stereo not drawn) gave SKKanGAS inh 6, Cl transport mod -0.65, Insulin prom up -0.22, WT yeast gro inh 79* and Autophagy HCS inactive.
CCn1cc(C(=O)OCC(=O)c2cc(C)n(-c3cccc(C(F)(F)F)c3)c2C)c(=O)c2ccc(C)nc21 was read as SKKanGAS inh 59*, Rad51 HR inh -5, Cl transport mod -0.0024, Insulin prom up 2.8, WT yeast gro inh 68* and Autophagy HCS inactive.
`COc1cc(/C=C2\SC(=Nc3cccnc3)NC2=O)cc(OC)c1OC` gave SKKanGAS inh 50*, Rad51 HR inh -188, Cl transport mod -1.9 and Insulin prom up 0.42.
O=C(NNC(=O)C1CC=CCC1)c1ccccc1Cl (stereo not drawn) was read as SKKanGAS inh -2.
Screening Cc1cc(C)nc(NC(=O)/C=C/c2ccccc2Cl)c1 returned SKKanGAS inh -2, Rad51 HR inh -5, Cl transport mod 0.057, Insulin prom up 0.02, WT yeast gro inh 64* and Autophagy HCS inactive.
For Cc1cc(C)c(S(=O)(=O)N2CCOC2CNC(=O)C(=O)NCCCN2CCOCC2)c(C)c1 (stereo not drawn) the results were SKKanGAS inh 1.
COc1ccc(Nc2nc(N)nc(CN3CCOCC3)n2)cc1 was read as SKKanGAS inh 8, Rad51 HR inh 5, Cl transport mod 0.47, WT yeast gro inh 10 and Autophagy HCS inactive.
Screening CCn1c(O)c(N=NC(=O)c2cccnc2)c2cc(Br)ccc21 returned SKKanGAS inh -4, Rad51 HR inh 12, Cl transport mod 0.15 and Insulin prom up -0.68.
`Cc1cc(N2CCOCC2)nc2ccc(NC(=O)CCC(=O)N3CCN(c4cccc(C(F)(F)F)c4)CC3)cc12` gave SKKanGAS inh 14.
For CCOc1ccc(CNC(=O)CCn2c(=O)oc3ccccc32)cc1 the results were SKKanGAS inh 6, Rad51 HR inh 2, Cl transport mod -0.12, Insulin prom up 3.4*, WT yeast gro inh 7 and Autophagy HCS inactive.
Screening Cc1ccc(SCCNC(=S)Nc2ccc(C)c(C)c2)cc1 returned SKKanGAS inh 36, Rad51 HR inh -11, Cl transport mod -0.2, WT yeast gro inh 65 and Autophagy HCS inactive.
CC(C)C1Cc2c(sc3c2c(=O)n(-c2ccccc2)c2n[nH]c(=S)n32)CO1 (stereo not drawn) was read as SKKanGAS inh 9, Rad51 HR inh 20, Cl transport mod -0.11 and Insulin prom up -1.
For CC(C)(CNC(=O)CCNC(=O)c1ccc(Br)cc1)N1CCOCC1 the results were SKKanGAS inh -4.
`CCC1CCCCN1CCCCOc1cccc(Cl)c1` (stereo not drawn) gave SKKanGAS inh 9.
Cc1cc(C(=O)N/N=C/c2cc(N=Nc3ccccc3)ccc2O)n[nH]1 was read as SKKanGAS inh 88*, Rad51 HR inh 0, Cl transport mod -2.4, Insulin prom up -0.13, WT yeast gro inh 6 and Autophagy HCS inactive.
CCOc1ncccc1C(=O)OCC(=O)c1cc(OC)c(OC)c(OC)c1 was read as SKKanGAS inh -6, Rad51 HR inh 8, Cl transport mod 0.48 and Insulin prom up -0.32.
For COCc1cc(Sc2c(Cl)cccc2Cl)nc(-c2ccccc2)n1 the results were SKKanGAS inh 66*, Rad51 HR inh -4, Cl transport mod 0.099, Insulin prom up -1.6, WT yeast gro inh 11 and Autophagy HCS inactive.
`O=C(CN1C(=O)NC2(CCCC2)C1=O)N1CCN(S(=O)(=O)c2ccccc2[N+](=O)[O-])CC1` gave SKKanGAS inh -8.
c1ccc(CN2CCN(c3ncnc4c3[nH]c3ccccc34)CC2)cc1 was read as SKKanGAS inh 6, Rad51 HR inh -9, Cl transport mod -5.7*, Insulin prom up -2, WT yeast gro inh 7 and Autophagy HCS inactive.
`O=C(CCC(=O)N1CCN(c2cccc(Cl)c2)CC1)N1CCN(c2ccccc2)CC1` gave SKKanGAS inh 3.
Screening Cn1c(O)c(N=NC(=O)C2COc3ccccc3O2)c2ccccc21 (stereo not drawn) returned SKKanGAS inh 9, Rad51 HR inh -8, Cl transport mod -0.23 and Insulin prom up -0.24.
Cc1c(Cl)cccc1NC(=S)NCCC(C)C was read as SKKanGAS inh 5, Rad51 HR inh 4, Insulin prom up -0.2, WT yeast gro inh 48 and Autophagy HCS inactive.
Screening CCCCCCCCOC(=O)c1nc(Cl)c(Cl)c(N)c1Cl returned SKKanGAS inh -1, Rad51 HR inh 3, Cl transport mod 0.45, Insulin prom up -0.02, WT yeast gro inh 69* and Autophagy HCS inactive.

Source: PubChem BioAssay (several laboratories)
